Source: publication PMC6852796 (Asian Pacific Journal of Cancer Prevention : APJCP, 2019)
Where “and” joins values, the source holds several entries; their conditions need not be identical. Identical values can stand only once.

Tests used:
[1] = biological target: T1, Crude porcine PL type II (pancreatic lipase) (Sus scrofa, UniProt P00591); assay: In vitro PL activity spectrophotometric assay; format: biochemical; details: PL-IC50 value, p-NPB substrate, 37 °C
T1 sequence (P00591 1-450): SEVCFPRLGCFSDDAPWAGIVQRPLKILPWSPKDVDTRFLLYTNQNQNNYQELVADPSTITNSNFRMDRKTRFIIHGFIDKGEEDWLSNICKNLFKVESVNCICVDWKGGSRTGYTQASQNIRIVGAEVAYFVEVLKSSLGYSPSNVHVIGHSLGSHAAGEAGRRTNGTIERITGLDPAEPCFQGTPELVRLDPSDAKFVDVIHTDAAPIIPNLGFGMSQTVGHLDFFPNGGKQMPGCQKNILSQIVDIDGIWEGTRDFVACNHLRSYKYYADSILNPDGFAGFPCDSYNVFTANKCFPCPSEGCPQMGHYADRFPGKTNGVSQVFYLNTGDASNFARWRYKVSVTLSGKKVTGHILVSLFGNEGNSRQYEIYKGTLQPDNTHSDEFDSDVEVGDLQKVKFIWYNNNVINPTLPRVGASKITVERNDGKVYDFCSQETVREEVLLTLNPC

[2] = Glycation related cytotoxicity: test compound only, no MGO; format: cell-based, murine; details: mouse, RAW 264.7 macrophages
[3] = NOS related cytotoxicity, SRB viability of RAW 264.7; format: cell-based, murine; details: mouse, RAW 264.7 macrophages
Summary of the method: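 RAW 264.7 macrophages were maintained in high-glucose DMEM with 10% FBS and penicillin/streptomycin/[…] at 37 °C in humidified 5% CO2. The test compound's effect on their viability was measured by sulforhodamine B colorimetric staining, run alongside the LPS-stimulated nitrite assay.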

[4] = tested on: LPS-induced nitric oxide production in RAW 264.7 macrophages; assay: Anti-inflammatory; format: cell-based, murine; details: Mus musculus, RAW264.7, 24 h, read-out: NOS-IC50 value
Summary of the method: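 Cells (2 x 10^5/well) were exposed to test compound (5-200 μg/mL) plus LPS 10 μg/mL for 24 h. Medium was mixed 1:1 with Griess reagent (1% sulfanilamide in 5% phosphoric acid; 0.1% naphthylethylenediamine-HCl) for 10 min at RT. A550 was read and nitrite taken from a sodium nitrite standard curve.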

[5] = Selective cytotoxicity SRB assay, periodontal fibroblasts; format: cell-based; details: human, primary periodontal ligament fibroblasts (PDL), noncancerous
Summary of the method: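 Primary human periodontal fibroblasts served as a noncancerous counter-screen for selective cytotoxicity. […] Assays were run in triplicate and reported as mean ± SD (n=3).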

[6] = tested on: RAW 264.7 murine macrophages; assay: Glycation related cytotoxicity: test compound only, no MGO; format: cell-based; details: RAW264.7, in absence of MGO, 48 hr, SRB
[7] = tested on: Methylglyoxal induced cytotoxicity in RAW264.7 murine macrophages; assay: Antiglycation determination via methylglyoxal induced cytotoxicity; format: cell-based; details: RAW264.7, MGO 300 µM, 48 hr, SRB

In the case of CCc1ccc(Nc2c(F)cc3c(=O)c(C(=O)O)cn(C4CC4)c3c2[N+](=O)[O-])cc1 [3a, 1-cyclopropyl-7-(4-ethyl-phenylamino)-6-fluoro-8-nitro-4-oxo-1,4-dihydro-quinoline-3-carboxylic acid], the IC50 [1] is reported as 21.6 µM, the IC50 at 48 h [2] is reported as 437 µM and 180 µg/mL and the IC50 at 24 h [3] is reported as over 200 µg/mL. The IC50 [4] was 309 µM and 127 µg/mL and the IC50 at 72 h [5] was 437 µM and 180 µg/mL.

For CCCCc1ccc(Nc2c(F)cc3c(=O)c(C(=O)O)cn(C4CC4)c3c2[N+](=O)[O-])cc1 [3b, 7-(4-butyl-phenylamino)-1-cyclopropyl-6-fluoro-8-nitro-4-oxo-1,4-dihydro-quinoline-3-carboxylic acid], the IC50 [1] was 23.1 µM and 23.2 µM, the IC50 at 24 h [3] was 144 µg/mL and 327 µM and the IC50 [4] was 10.5 µg/mL and 23.8 µM. For the same molecule, the IC50 at 72 h [5] was 416 µM and 183 µg/mL.

With CCc1ccc(Nc2c(F)cc3c(=O)c(C(=O)O)cn(C4CC4)c3c2N)cc1 [4a, 8-amino-1-cyclopropyl-7-(4-ethyl-phenylamino)-6-fluoro-4-oxo-1,4-dihydro-quinoline-3-carboxylic acid] the IC50 [1] was 22.3 µM and 23.9 µM, the IC50 at 48 h [2] was 3.05 µM and 1.2 µg/mL and the IC50 at 24 h [3] was over 200 µg/mL. For the same molecule, the IC50 [4] was 60 µM and 22.9 µg/mL and the IC50 at 72 h [5] was 37.1 µM and 14.2 µg/mL.

With CCCCc1ccc(Nc2c(F)cc3c(=O)c(C(=O)O)cn(C4CC4)c3c2N)cc1 [4b, 8-amino-7-(4-butyl-phenylamino)-1-cyclopropyl-6-fluoro-4-oxo-1,4-dihydro-quinoline-3-carboxylic acid] the IC50 [1] was 74.7 µM and 69.6 µM, the IC50 at 48 h [2] was 8.51 µM and 3.5 µg/mL and the IC50 at 24 h [3] was over 200 µg/mL. The IC50 [4] was 29.8 µM and 12.2 µg/mL and the IC50 at 72 h [5] was 407 µM and 167 µg/mL.

For CCc1ccc(-n2nnc3c4c(cc(F)c32)c(=O)c(C(=O)O)cn4C2CC2)cc1 [5a, 9-cyclopropyl-3-(4-ethyl-phenyl)-4-fluoro-6-oxo-6,9-dihydro-3H-[1,2,3]triazolo[4,5-h]quinoline-7-carboxylic acid], the IC50 [1] was 95.5 µM and 95.6 µM, the IC50 at 48 h [2] was 84.1 µM and 33 µg/mL and the IC50 at 24 h [3] was over 200 µg/mL. The IC50 [4] was 51.5 µM and 20.2 µg/mL and the IC50 at 72 h [5] was 155 µM and 60.8 µg/mL.

In the case of CCCCc1ccc(-n2nnc3c4c(cc(F)c32)c(=O)c(C(=O)O)cn4C2CC2)cc1 [5b, 3-(4-butyl-phenyl)-9-cyclopropyl-4-fluoro-6-oxo-6,9-dihydro-3H-[1,2,3]triazolo[4,5-h]quinoline-7-carboxylic acid], the IC50 [1] is reported as 88.6 µM and 88.7 µM, the IC50 at 48 h [2] is reported as 161 µM and 67.7 µg/mL and the IC50 at 24 h [3] is reported as over 200 µg/mL. For the same molecule, the IC50 [4] was 98.8 µM and 41.5 µg/mL and the IC50 at 72 h [5] was 42.5 µM and 17.9 µg/mL.

For N=C(N)NN [Aminogaunidine, Aminoguanidine, reference compound], the “Glycation related Cytotox.-IC50 value” [6] was “(596.62±148.8 µg/mL )”, the IC50 ([6]; read-out: Glycation related Cytotox.-IC50 value) was 5390 ± 1350 µM and the Glycation-IC50 value [7] was “(0.34±0.0 µg/mL)”. It also gave an IC50 ([7]; read-out: Glycation-IC50 value) of 3.1 ± 0.35 µM.

In the case of COc1ccc2c(c1)c(CC(=O)O)c(C)n2C(=O)c1ccc(Cl)cc1 [Indomethacin, reference compound], the IC50 at 24 h [3] is reported as over 200 µg/mL and the IC50 [4] is reported as 212 µM and 75.9 µg/mL.
